The source made the active and inactive calls. The rule behind the calls is not given here.
How the values were obtained:
[1] = organism: Homo sapiens; assay: Activation of NF-kappaB (unknown origin) in NIH/3T3-KBF-Luc cells at 1 to 50 uM coincubated with TNF-alpha after 6 hrs by luciferase reporter gene assay; type: cell-based
How it was run: (§1)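 NIH-3T3-KBF-Luc fibroblasts (15 × 10⁴ cells/mL) were kept at 37 °C and 5% CO2 in DMEM with 10% heat-inactivated FBS. Cells were preincubated with the compounds at rising concentrations, then stimulated with TNFα for 6 h. They were PBS-washed and lysed for 15 min at rt in Tris-phosphate pH 7.8 with 1% Triton X-100. Luciferase was read in the supernatant, with TNFα alone set as 100%.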

[2] = target: Signal transducer and activator of transcription 3 (Homo sapiens) (UniProt P40763); assay: Inhibition of IFN gamma-induced STAT3 (unknown origin) activation in HeLa-STAT3-Luc cells at 1 to 50 uM after 6 hrs by luciferase reporter gene assay; type: cell-based
Chain of Signal transducer and activator of transcription 3 (Homo sapiens) (P40763 whole entry): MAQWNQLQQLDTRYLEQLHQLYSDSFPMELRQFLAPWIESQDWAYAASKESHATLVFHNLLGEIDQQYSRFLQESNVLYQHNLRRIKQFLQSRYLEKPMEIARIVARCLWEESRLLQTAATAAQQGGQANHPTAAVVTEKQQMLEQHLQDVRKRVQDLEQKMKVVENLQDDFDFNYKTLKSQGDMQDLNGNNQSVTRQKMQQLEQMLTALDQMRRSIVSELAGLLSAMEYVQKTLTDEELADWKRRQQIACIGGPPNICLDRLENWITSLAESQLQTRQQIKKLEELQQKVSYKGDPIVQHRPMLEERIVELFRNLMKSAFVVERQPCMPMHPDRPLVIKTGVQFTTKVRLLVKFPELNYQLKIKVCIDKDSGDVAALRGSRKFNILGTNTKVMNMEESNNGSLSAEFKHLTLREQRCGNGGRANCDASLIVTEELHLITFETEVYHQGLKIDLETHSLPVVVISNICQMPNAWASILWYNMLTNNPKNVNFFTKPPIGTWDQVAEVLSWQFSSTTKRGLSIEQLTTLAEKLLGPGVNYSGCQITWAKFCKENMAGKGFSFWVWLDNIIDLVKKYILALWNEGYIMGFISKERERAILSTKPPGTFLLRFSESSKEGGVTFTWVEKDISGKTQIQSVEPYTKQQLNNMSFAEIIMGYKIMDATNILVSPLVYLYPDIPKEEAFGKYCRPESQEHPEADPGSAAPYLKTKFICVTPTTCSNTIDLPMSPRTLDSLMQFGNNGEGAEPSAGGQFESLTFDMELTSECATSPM
How it was run: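 HeLa-STAT3-Luc reporter cells (15 × 10⁴ cells/mL, DMEM with 10% FBS, 37 °C, 5% CO2) were preincubated with the compounds at rising concentrations, then stimulated with IFNγ for 6 h. Lysate luciferase is expressed as percent inhibition, with IFNγ-induced activity set as 100%.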

[3] = target: T1, Nuclear factor erythroid 2-related factor 2 (Homo sapiens) (UniProt Q16236); assay: Activation of Nrf2 (unknown origin) in HaCaT-ARE-Luc cells at 1 to 50 uM after 6 hrs by luciferase reporter gene assay; type: cell-based
T1 sequence (whole entry): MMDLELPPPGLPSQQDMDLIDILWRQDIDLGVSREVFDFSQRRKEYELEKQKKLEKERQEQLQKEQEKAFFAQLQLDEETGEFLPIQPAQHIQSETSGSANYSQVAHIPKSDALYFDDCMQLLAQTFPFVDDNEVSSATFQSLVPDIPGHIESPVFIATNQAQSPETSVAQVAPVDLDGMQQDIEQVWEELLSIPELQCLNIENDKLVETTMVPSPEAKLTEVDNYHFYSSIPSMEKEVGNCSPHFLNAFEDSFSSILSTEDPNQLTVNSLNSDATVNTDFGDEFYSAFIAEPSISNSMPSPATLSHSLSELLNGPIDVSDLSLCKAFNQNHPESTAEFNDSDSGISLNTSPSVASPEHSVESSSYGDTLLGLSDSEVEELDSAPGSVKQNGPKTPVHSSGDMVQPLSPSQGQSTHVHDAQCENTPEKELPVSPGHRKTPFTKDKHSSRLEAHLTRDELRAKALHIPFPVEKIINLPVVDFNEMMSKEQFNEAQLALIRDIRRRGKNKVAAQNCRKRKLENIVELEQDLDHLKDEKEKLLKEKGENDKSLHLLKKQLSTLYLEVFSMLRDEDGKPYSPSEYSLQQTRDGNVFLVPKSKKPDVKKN
How it was run: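 HaCaT-ARE-Luc cells (15 × 10⁴ cells/mL, DMEM with 10% FBS, 37 °C, 5% CO2) were exposed to the compounds alone at rising concentrations for 6 h. Cells were PBS-washed and lysed in Tris-phosphate pH 7.8 with Triton X-100. Luciferase activity in the cleared lysate is given as fold induction over basal.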

[4] = target: Hypoxia-inducible factor 1-alpha (Homo sapiens) (UniProt Q16665); assay: Inhibition of DFX induced HIF-1 alpha (unknown origin) activation in NIH/3T3-EPO-Luc cells at 1 to 50 uM after 6 hrs by luciferase reporter gene assay; type: cell-based
Chain of Hypoxia-inducible factor 1-alpha (Homo sapiens) (Q16665 whole entry, looked up): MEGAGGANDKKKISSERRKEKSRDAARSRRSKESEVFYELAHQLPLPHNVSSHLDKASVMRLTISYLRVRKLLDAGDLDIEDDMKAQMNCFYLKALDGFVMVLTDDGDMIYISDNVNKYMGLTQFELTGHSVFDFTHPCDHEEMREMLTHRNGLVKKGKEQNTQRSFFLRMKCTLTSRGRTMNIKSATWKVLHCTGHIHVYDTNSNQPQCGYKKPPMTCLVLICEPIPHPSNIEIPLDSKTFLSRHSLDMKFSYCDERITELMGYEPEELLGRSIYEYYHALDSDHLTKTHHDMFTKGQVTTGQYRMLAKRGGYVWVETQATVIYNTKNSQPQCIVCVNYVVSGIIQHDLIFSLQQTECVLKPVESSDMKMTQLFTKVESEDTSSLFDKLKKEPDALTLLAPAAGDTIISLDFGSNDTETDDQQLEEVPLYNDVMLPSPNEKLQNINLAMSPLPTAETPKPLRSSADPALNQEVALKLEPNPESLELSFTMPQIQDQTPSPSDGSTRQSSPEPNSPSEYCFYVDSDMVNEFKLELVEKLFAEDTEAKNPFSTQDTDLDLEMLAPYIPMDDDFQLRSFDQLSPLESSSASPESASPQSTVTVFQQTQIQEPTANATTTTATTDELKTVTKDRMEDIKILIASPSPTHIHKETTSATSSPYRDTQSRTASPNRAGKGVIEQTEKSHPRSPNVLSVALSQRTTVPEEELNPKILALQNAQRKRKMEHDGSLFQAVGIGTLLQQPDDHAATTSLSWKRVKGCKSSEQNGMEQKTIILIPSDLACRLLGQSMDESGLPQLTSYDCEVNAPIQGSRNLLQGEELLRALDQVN
How it was run: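 NIH-3T3-EPO-Luc cells (15 × 10⁴ cells/mL, DMEM with 10% FBS, 37 °C) were preincubated with the compounds at rising concentrations, then given DFX (150 μM) for 6 h. Luciferase was measured in the cleared Tris-phosphate/Triton lysate and expressed as fold induction over basal.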

[5] = Inhibition of TNF alpha-induced NF-kappaB (unknown origin) activation in NIH/3T3-KBF-Luc cells after 6 hrs by luciferase reporter gene assay; type: cell-based; conditions: Homo sapiens; how it was run: as §1
[6] = organism: Homo sapiens; assay: Inhibition of TNF alpha-induced NF-kappaB (unknown origin) activation in NIH/3T3-KBF-Luc cells assessed as suppression of IKappaB alpha phosphorylation at 1 to 50 uM preincubated for 15 mins followed by TNF alpha stimulation for 30 mins by western blot analysis; type: cell-based
How it was run: (§2)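 NIH-3T3-KBF-Luc cells were treated with the compounds for 15 min, then stimulated with TNFα (30 ng/mL) for 30 min. Lysis used Hepes pH 8.0 buffer with 0.5% NP-40 and protease/phosphatase inhibitors (15 min, 4 °C), then 10000g for 10 min. After Bradford assay, 20 μg protein was run on 10% SDS-PAGE and blotted to nitrocellulose. Blocking was 5% milk overnight; phospho-protein detection was by ECL.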

[7] = organism: Homo sapiens; assay: Inhibition of TNF alpha-induced NF-kappaB (unknown origin) activation in NIH/3T3-KBF-Luc cells assessed as suppression of p65 phosphorylation at 1 to 50 uM preincubated for 15 mins followed by TNF alpha stimulation for 30 mins by western blot analysis; type: cell-based; how it was run: as §2
[8] = Cytotoxicity against mouse NIH/3T3-KBF-Luc cells assessed as cell viability at 1 to 50 uM after 12 hrs by YOYO-1 staining based fluorescence assay; conditions: nih3t3, 12 h
[9] = Cytotoxicity against mouse NIH/3T3-EPO-Luc cells assessed as cell viability at 1 to 50 uM after 12 hrs by YOYO-1 staining based fluorescence assay; conditions: nih3t3, 12 h
[10] = system: HeLa; assay: Cytotoxicity against human HeLa-STAT3-Luc cells assessed as cell viability at 1 to 50 uM after 12 hrs by YOYO-1 staining based fluorescence assay
[11] = system: HaCaT; assay: Cytotoxicity against human HaCaT-ARE-Luc cells assessed as cell viability at 1 to 50 uM after 12 hrs by YOYO-1 staining based fluorescence assay

Row | Activity [2] | Activity [3] | inhibition [4] | IC50 [5] [µM] | SMILES | Activity [1] | inhibition [6] | inhibition [7] | Activity [8] | Activity [9] | Activity [10] | Activity [11]
1 | inactive | Active | inactive | – | C=C1C=C[C@H]([C@@H](C)CC(=O)C=C(C)C)CC1 | Active | – | – | – | – | – | –
2 | – | inactive | inactive | 22.7 | CC(C)=CC(=O)C[C@H](C)c1ccc(C)cc1 | – | Active | Active | Non-toxic | Non-toxic | Non-toxic | Non-toxic

— ChEMBL document CHEMBL3797094, “Turmeric Sesquiterpenoids: Expeditious Resolution, Comparative Bioactivity, and a New Bicyclic Turmeronoid” (J Nat Prod, 2016)
